Active and inactive are the calls of the source. No cut-off for these calls is given here.
Legend:
[1] = tested on: A549; assay: Antiproliferative activity against human A549 cells assessed as inhibition of cell viability at 1 uM after 72 hrs by CCK-8 assay relative to control; format: functional; details: A549, 72 h
Outline: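 Single-concentration viability screen using CCK-8. Cells were seeded at 3000/well and treated for 72 h. A450 read after 1-4 h with reagent. Percent inhibition calculated against untreated control and blank wells as (Ac−As)/(Ac−Ab)×100%.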

[2] = molecular target: Serine/threonine-protein kinase ULK3 (Homo sapiens) (UniProt Q6PHR2); assay: Inhibition of recombinant full-length human ULK3 at 1 uM using casein as substrate measured after 40 mins in presence of [gamma33P]ATP by scintillation counting method relative to control
Chain of Serine/threonine-protein kinase ULK3 (Homo sapiens) (Q6PHR2 whole entry): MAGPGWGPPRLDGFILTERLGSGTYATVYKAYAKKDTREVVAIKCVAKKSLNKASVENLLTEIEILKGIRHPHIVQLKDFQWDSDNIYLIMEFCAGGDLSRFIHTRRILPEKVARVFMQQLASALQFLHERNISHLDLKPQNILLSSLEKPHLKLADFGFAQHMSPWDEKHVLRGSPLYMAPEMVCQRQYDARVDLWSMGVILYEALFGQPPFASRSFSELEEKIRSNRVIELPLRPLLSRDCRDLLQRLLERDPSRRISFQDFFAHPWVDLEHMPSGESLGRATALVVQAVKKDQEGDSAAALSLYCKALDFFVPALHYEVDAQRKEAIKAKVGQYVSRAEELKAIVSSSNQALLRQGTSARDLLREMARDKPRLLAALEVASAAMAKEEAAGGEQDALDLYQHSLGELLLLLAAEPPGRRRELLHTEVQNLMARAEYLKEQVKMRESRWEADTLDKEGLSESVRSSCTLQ

[3] = molecular target: Cyclin-dependent kinase 14/Cyclin-Y (Homo sapiens) (UniProt O94921+Q8ND76); assay: Inhibition of human CDK14/cyclinY at 1 uM by radiometric method relative to control; format: protein-complex assay
Outline: (§1)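 Percent inhibition of kinase activity at a single compound concentration, measured by the outsourced Eurofins KinaseProfiler panel. Values are the mean of two independent experiments.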

[4] = molecular target: MAP/microtubule affinity-regulating kinase 4 (Homo sapiens) (UniProt Q96L34); assay: Inhibition of full-length recombinant human MARK4 at 1 uM using KKKVSRSGLYRSPSMPENLNRPR as substrate measured after 40 mins in presence of [gamma33P]ATP by scintillation counting method relative to control; outline: as §1
Chain of MAP/microtubule affinity-regulating kinase 4 (Homo sapiens) (Q96L34 whole entry): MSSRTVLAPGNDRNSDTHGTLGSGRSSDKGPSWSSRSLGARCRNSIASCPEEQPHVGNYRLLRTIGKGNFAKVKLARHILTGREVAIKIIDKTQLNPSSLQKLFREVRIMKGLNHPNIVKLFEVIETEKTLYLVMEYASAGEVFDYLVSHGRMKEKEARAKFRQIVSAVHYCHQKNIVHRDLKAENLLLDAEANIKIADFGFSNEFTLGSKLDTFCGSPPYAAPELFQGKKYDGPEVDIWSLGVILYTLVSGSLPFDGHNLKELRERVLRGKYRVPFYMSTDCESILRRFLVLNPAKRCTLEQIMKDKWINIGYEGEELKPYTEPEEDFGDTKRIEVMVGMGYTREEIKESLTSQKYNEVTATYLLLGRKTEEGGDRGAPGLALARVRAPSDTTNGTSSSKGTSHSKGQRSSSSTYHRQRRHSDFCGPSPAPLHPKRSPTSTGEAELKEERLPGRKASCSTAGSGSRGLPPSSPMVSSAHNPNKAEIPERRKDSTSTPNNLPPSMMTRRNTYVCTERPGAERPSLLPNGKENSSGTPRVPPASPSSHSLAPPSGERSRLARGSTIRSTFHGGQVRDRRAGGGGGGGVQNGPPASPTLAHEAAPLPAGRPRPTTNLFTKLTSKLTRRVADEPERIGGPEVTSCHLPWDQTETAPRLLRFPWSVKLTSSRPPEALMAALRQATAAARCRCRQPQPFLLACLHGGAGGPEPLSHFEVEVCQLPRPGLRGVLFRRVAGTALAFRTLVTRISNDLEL

[5] = molecular target: Serine/threonine-protein kinase MAK (Homo sapiens) (UniProt P20794); assay: Inhibition of recombinant full-length human MAK at 1 uM using RRRFRPASPLRGPPK as substrate measured after 120 mins in presence of [gamma33P]ATP by scintillation counting method relative to control
Chain of Serine/threonine-protein kinase MAK (Homo sapiens) (P20794 whole entry): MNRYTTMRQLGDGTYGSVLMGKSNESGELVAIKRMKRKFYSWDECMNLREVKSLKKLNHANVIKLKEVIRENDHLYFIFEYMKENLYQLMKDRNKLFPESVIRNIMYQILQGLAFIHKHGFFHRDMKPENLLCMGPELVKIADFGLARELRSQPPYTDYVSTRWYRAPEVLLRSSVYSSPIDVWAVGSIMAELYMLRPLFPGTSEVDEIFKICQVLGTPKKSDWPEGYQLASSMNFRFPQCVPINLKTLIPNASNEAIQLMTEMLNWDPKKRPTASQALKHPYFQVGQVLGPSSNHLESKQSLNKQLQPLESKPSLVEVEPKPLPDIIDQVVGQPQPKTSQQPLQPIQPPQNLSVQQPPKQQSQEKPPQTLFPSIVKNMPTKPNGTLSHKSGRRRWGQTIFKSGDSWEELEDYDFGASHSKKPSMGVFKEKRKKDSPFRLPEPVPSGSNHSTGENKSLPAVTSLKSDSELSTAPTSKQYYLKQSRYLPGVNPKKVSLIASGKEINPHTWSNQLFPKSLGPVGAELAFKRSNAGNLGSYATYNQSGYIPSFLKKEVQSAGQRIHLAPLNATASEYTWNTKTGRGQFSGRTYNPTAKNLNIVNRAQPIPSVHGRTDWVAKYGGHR

[6] = molecular target: Serine/threonine-protein kinase pim-2 (Homo sapiens) (UniProt Q9P1W9); assay: Inhibition of recombinant human Pim-2 (2 to end residues) at 1 uM using RSRHSSYPAGT as substrate measured after 40 mins in presence of [gamma33P]ATP by scintillation counting method relative to control
[7] = molecular target: Dual specificity mitogen-activated protein kinase kinase 1 (Homo sapiens) (UniProt Q02750); assay: Inhibition of recombinant full-length human MEK1 at 1 uM using unactive MAPK2 as substrate measured after 40 mins in presence of [gamma33P]ATP by scintillation counting method relative to control
[8] = species: Homo sapiens; assay: Inhibition of recombinant human MARK1 V16E/T20S double mutant (2 to end residues) at 1 uM using KKKVSRSGLYRSPSMPENLNRPR as substrate measured after 40 mins in presence of [gamma33P]ATP by scintillation counting method relative to control
[9] = molecular target: Mitogen-activated protein kinase kinase kinase 9 (Homo sapiens) (UniProt P80192); assay: Inhibition of recombinant human MLK1 (134 to 414 residues) at 1 uM using casein as substrate measured after 40 mins in presence of [gamma33P]ATP by scintillation counting method relative to control
Chain of Mitogen-activated protein kinase kinase kinase 9 (Homo sapiens) (P80192 whole entry, looked up, the tested form may be a part): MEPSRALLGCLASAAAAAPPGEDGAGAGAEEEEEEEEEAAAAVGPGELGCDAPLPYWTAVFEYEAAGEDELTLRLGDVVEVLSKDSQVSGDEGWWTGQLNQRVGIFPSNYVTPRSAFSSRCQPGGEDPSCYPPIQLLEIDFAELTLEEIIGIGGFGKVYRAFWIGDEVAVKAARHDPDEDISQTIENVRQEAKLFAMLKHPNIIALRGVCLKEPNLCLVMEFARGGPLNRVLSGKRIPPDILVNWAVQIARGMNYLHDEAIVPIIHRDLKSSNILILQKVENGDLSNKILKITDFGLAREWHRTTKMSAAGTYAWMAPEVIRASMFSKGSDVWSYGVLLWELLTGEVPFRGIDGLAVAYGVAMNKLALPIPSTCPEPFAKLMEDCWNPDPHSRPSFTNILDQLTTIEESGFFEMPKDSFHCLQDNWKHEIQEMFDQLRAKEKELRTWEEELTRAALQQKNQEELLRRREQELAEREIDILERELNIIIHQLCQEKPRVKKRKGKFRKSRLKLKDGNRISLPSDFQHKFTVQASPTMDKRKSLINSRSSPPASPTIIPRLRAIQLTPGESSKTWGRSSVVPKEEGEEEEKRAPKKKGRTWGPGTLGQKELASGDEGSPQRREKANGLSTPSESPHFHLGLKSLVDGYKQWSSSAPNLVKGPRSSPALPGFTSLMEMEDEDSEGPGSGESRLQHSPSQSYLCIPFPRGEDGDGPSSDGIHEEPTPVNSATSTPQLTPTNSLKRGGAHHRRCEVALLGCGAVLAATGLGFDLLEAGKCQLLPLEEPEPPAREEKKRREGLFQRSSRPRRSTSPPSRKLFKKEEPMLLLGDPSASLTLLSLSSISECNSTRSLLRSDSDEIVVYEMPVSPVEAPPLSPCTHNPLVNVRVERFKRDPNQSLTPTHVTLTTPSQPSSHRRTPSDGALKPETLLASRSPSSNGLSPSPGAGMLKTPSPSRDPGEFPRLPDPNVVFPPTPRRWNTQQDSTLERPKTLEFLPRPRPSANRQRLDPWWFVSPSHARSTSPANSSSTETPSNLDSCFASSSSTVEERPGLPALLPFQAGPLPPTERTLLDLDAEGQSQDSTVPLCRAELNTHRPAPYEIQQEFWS

[10] = molecular target: Cyclin-dependent kinase 9 (Homo sapiens) (UniProt P50750); details: 0.25 to 1 uM
[11] = molecular target: CDK3/Cyclin E (Homo sapiens) (UniProt P24864+Q00526); assay: Inhibition of recombinant full-length human CDK3/cyclinE at 1 uM using Histone H1 as substrate measured after 40 mins in presence of [gamma33P]ATP by scintillation counting method relative to control; format: protein-complex assay
Chain of CDK3/Cyclin E (Homo sapiens) (P24864 whole entry, looked up): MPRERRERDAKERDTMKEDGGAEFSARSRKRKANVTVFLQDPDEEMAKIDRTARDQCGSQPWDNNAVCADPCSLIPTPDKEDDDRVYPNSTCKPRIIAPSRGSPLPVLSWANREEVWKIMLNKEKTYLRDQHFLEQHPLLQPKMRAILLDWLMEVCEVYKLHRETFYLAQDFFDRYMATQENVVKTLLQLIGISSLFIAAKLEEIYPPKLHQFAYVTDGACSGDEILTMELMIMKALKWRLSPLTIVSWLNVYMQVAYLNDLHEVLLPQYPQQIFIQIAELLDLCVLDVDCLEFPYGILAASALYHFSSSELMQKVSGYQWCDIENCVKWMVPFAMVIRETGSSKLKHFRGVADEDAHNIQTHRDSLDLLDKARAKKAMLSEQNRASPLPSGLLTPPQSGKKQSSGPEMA
Chain of CDK3/Cyclin E (Homo sapiens) (Q00526 whole entry, looked up): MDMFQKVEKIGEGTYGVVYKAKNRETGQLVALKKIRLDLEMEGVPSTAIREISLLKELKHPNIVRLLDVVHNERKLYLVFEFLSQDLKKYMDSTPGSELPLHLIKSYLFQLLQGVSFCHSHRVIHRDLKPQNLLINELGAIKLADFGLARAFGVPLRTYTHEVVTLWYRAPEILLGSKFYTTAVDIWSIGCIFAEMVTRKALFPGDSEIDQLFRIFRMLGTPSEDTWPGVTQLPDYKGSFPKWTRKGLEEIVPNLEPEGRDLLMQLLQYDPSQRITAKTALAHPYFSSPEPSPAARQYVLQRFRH

[12] = species: Homo sapiens; assay: Inhibition of recombinant human MAPKAPK2 A399G mutant (46 to end residues) at 1 uM using KKLNRTLSVA as substrate measured after 40 mins in presence of [gamma33P]ATP by scintillation counting method relative to control
Outline: (§2)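 Single-point inhibition at 1 µM was measured in the Eurofins KinaseProfiler panel. Values are the mean of two independent experiments.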

[13] = molecular target: Activin receptor type-2A (Homo sapiens) (UniProt P27037); assay: Inhibition of recombinant human ACTR2 (162 to end residues) at 1 uM using casein as substrate measured after 120 mins in presence of [gamma33P]ATP by scintillation counting method relative to control
Chain of Activin receptor type-2A (Homo sapiens) (P27037 whole entry): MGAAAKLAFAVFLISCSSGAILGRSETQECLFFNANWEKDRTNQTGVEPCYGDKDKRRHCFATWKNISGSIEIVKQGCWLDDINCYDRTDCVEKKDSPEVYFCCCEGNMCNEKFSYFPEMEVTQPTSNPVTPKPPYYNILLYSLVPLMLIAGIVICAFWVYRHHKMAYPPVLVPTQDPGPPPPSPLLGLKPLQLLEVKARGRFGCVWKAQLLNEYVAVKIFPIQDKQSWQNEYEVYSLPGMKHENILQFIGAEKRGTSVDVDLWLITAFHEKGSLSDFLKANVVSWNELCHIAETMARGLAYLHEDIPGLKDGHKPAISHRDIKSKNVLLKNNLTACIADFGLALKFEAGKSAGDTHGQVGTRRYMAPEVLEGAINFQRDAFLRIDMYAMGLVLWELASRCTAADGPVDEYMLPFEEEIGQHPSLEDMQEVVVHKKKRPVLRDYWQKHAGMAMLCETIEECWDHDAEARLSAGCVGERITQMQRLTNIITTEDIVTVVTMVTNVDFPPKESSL

[14] = Half life in Beagle dog liver microsomes at 2 uM in presence of NADPH measured up to 1 hr by HPLC analysis; format: ADME, Canis lupus familiaris, Microsome
Outline: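 Drug at 2 µM incubated at 37 °C with male liver microsomes at 1 mg/mL, in 0.1 M phosphate buffer pH 7.4 with MgCl2. After 5 min preincubation, reaction started with NADPH. Samples (n=3) taken at 0, 10, 20, 30, 45 and 60 min, quenched with ice-cold acetonitrile, spun, and analysed by HPLC. t1/2 derived from the fitted rate constant k.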

[15] = tested on: A549; assay: Inhibition of colony formation in human A549 cells after 12 days by crystal violet staining based assay; format: functional, cell-based
Outline: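 Cells exposed to compound, then washed, trypsinized and reseeded at 300 cells per well in 6-well plates. Colonies grew 10-14 days (legend: 12 days), were fixed in methanol 30 min, stained overnight with 0.5% crystal violet and imaged.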

[16] = molecular target: Serine/threonine-protein kinase N2 (Homo sapiens) (UniProt Q16513); assay: Inhibition of human PRK2 (501 to end residues) at 1 uM using AKRRRLSSLRA as substrate measured after 40 mins in presence of [gamma33P]ATP by scintillation counting method relative to control; outline: as §2
[17] = tested on: NCI-H1299; assay: Antitumour activity against human H1299 cells xenografted in Balb/c mouse assessed as inhibition of tumour growth at 40 mg/kg, po administered for 21 days by digital caliper method relative to control; format: functional; details: 504 h, read-out: TGI
Outline: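 Female nude mice, 6-8 weeks old, injected subcutaneously with 1×10^6 H1299 cells (100 µL of a 1×10^7/mL suspension in serum-free medium). At 100-120 mm3, randomized into groups of 5. Dosed orally each day for 21 days with drug dissolved in DMSO, or with vehicle. Caliper measurements and body weight taken every other day. Volume = short²×long×0.5. Growth inhibition based on change in volume relative to vehicle. Tumours weighed at the end.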

[18] = molecular target: Epidermal growth factor receptor (Homo sapiens) (UniProt P00533); assay: Inhibition of recombinant human EGFR (696 to end residues) at 1 uM using poly (Glu,Tyr) 4:1 as substrate incubated for 40 mins in presence of [gamma-33P]ATP at Km concentration by radiometric assay relative to control
[19] = tested on: Proto-oncogene tyrosine-protein kinase receptor Ret (Homo sapiens), P07949 [V804L]; assay: Inhibition of human Ret V804L mutant (658 to end residues) at 1 uM using KKKVSRSGLYRSPSMPENLNRPR as substrate measured after 40 mins in presence of [gamma33P]ATP by scintillation counting method relative to control; outline: as §1
[20] = molecular target: Protein kinase C zeta type (Homo sapiens) (UniProt Q05513); assay: Inhibition of recombinant human PKCzeta (2 to end residues) at 1 uM using ERMRPRKRQGSVRRRV as substrate measured after 40 mins in presence of [gamma33P]ATP by scintillation counting method relative to control; outline: as §2
Chain of Protein kinase C zeta type (Homo sapiens) (Q05513 whole entry): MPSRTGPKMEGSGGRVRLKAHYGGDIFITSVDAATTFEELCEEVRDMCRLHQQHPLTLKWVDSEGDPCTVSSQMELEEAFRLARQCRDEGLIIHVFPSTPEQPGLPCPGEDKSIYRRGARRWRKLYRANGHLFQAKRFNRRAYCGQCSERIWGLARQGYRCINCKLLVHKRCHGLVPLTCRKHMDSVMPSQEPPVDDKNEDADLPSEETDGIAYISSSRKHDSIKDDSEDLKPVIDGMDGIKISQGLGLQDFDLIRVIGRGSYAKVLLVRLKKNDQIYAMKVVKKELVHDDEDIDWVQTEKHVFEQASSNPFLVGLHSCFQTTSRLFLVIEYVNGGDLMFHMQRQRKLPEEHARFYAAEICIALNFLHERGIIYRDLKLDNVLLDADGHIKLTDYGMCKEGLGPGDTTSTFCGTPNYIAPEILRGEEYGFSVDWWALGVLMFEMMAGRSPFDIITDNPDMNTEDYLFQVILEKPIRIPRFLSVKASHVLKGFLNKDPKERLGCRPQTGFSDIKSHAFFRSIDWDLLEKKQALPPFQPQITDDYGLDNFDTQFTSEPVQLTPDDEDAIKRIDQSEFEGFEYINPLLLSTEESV

[21] = molecular target: Serine/threonine-protein kinase B-raf (Homo sapiens) (UniProt P15056); assay: Inhibition of recombinant human BRAF (416 to end residues) at 1 uM using myelin basic protein as substrate measured after 40 mins in presence of [gamma33P]ATP by scintillation counting method relative to control

For `CN(C)C(=O)c1cc2cnc(Nc3ccc(NC(=O)CCCCCCCN=C=S)cc3)nc2n1C1CCCC1`, the inhibition at 1 µM [1] was 85.6%, the inhibition [2] was 9% and the inhibition [3] was 56%. The inhibition [4] was 77%, the inhibition [5] was 94% and the inhibition [6] was -1%. For the same compound, the inhibition [7] was 22%, the inhibition [8] was 59% and the inhibition [9] was 34%. The inhibition [10] was “Active”, the inhibition [11] was 82% and the inhibition [12] was 1%. For the same compound, the inhibition [13] was 0%, the half-life at 2 µM [14] was 26.7 min and the inhibition [15] was “Dose-dependent effect”. For the same compound, the inhibition [16] was 11%, the inhibition in vivo at 40 mg/kg [17] was 89.7% and the inhibition [18] was 21%. For the same compound, the inhibition [19] was 46%, the inhibition [20] was 1% and the inhibition [21] was 34%.
